Screening results deposited in PubChem by The Scripps Research Institute Molecular Screening Center.
An excerpt weighted towards active compounds, which were near 2.5% of everything screened.
CHO parental Ca = counter-screen for OX1R antagonists: effect in parental CHO cells; parental CHO-K1, ATP-induced calcium, Fluo-8 fluorescence; inhibition, % at 5.6 µM; 0.63% of 330,000 active; AID 463079;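 active means inhibition above that plate's mean sample inhibition plus 3 SD, cut at about 26% in these data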;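 further: 0% = ATP-challenged DMSO wells and 100% = DMSO wells without ATP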
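Measured by: calcium-sensitive Fluo-8 fluorescence / Test system: CHO parental line / Controls: ATP-challenged DMSO wells low, unchallenged DMSO wells high / Measure: % inhibition / Compound: single nominal dose of 5.6 µM per compound / Replicates: single well per compound, no replicates / Reagent: ATP as calcium-mobilizing challenge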
OX1R antag-1 = blocks the human orexin 1 receptor. CHO/OX1R cells, Fluo-8 calcium fluorescence, orexin A. inhibition, % at 5 µM. 0.43% of 330,000 active;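 active means inhibition above its plate's threshold, mean inhibition of all tested compounds on the plate plus 3 SD, cut at about 37% in these data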;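 further: 0% = orexin A challenge wells and 100% = SB-334867-A antagonist wells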
TRPML3 agonist = agonists of human TRPML3 channel | Q8TDD5 | HEK293 TRPML3-YFP, Fluo-8 calcium fluorescence; 100% = the carbachol control signal | activation, % at 3 µM | 0.29% of 220,000 active;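 active means activation above its plate's cutoff, the mean activation of the plate's test wells plus 3 SD, cut at about 12% in these data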;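 further: 0% = DMSO only wells and 100% = carbachol wells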
Target sequence (Q8TDD5 whole entry, looked up): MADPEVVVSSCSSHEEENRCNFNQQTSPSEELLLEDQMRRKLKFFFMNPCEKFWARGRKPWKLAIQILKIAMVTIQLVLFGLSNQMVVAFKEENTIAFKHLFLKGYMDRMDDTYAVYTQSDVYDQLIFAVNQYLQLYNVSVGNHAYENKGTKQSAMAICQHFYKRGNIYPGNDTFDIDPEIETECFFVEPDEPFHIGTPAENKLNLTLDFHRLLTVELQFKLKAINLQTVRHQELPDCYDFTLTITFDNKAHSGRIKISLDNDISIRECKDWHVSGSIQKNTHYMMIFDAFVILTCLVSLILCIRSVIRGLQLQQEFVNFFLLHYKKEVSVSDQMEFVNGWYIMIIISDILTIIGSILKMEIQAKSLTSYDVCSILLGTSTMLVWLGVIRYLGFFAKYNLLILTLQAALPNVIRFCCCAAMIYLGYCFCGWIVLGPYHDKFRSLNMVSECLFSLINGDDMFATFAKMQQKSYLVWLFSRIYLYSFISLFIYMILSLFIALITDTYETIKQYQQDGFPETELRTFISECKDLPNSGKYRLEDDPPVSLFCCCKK
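Material: TRPML3-YFP stable HEK293 cells | Dosing: One concentration, 3 µM nominal, 0.3% DMSO | Timing: 125 s total fluorescence read per well | Technique: Fluo-8 calcium dye fluorescence, ex 470-495, em 515-575 nm | Measure: Percent activation from peak-to-basal fluorescence ratio, scaled between DMSO and carbachol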
OX1R antag-2 = OX1R (human) antagonism; O43613; OX1R-expressing cells, FRET antagonist read-out; inhibition, % at 6.6 µM; 1.8% of 330,000 active; AID 485270; in the data active means inhibition mostly above about 38%, no sharp cut-off; inactive means mostly below about 40%;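 further: 0% = agonist challenge alone and 100% = reference antagonist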
zfTRPN1 agonist = zebrafish TRPN1 (NompC) channel agonism | HEK293 zebrafish TRPN1-YFP, Fluo-8 calcium fluorescence; 100% = response to 87 µM carbachol | activation, % at 3 µM | 0.18% of 220,000 active;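 active means activation above its plate's cutoff, the mean activation of test wells on that plate plus 3 SD, cut at about 19% in these data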;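 further: 0% = DMSO alone and 100% = 87 µM carbachol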
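Assay system: Zebrafish TRPN1-YFP in HEK293 cells | Incubation: Dye loading 1 h at 37 °C, then 30 min room temperature | Measured by: Kinetic Fluo-8 fluorescence, ex 470-495, em 515-575 nm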
Numbers without * were called inactive; . = no result shown.

SMILES	CHO parental Ca	OX1R antag-1	TRPML3 agonist	OX1R antag-2	zfTRPN1 agonist
Cn1cccc1CC(=O)N/N=C\c1c2ccccc2cc2ccccc12	-29.1	-14.3	-0.7	38.9*	-0.8
C[n+]1c(-c2ccccc2)sc([S-])c1-c1ccccc1	39.5*	-23.4	.	15.1	.
CCOC(=O)CC1C(=O)NCCN1c1nc2c(C)cccn2c(=O)c1/C=C1\SC(=S)N(CC(C)C)C1=O (centres undefined)	.	.	11.7*	.	36.0*
CC(=O)Nc1ccc(NC2=C(Cl)C(=O)c3ccccc3C2=O)cc1	.	.	-0.4	.	-2.8
Cc1cc(C)c(S(=O)(=O)Nc2ncccc2C)c(C)c1	-8.9	-20.3	.	24.6	.
C=CCOc1ccccc1C(=O)/C=C1/C(=O)Nc2ccccc21	33.4*	17.0	.	20.0	.
Cc1cccc(N=Nc2ccc(O)c3ncccc23)c1	67.7*	47.8*	0.3	24.4	0.3
COc1ccc(S(=O)(=O)N2CCN(CC(=O)NC(Cc3ccccc3)C(C)=O)CC2)cc1 (centres undefined)	-2.4	-13.2	.	8.1	.
N#CC(C(=O)C12CC3CC(CC(C3)C1)C2)c1nc2ccccc2[nH]1 (centres undefined)	-18.9	2.0	1.2	15.0	0.5
Cc1cc(C)cc(OCC(=O)N2N=C(c3cccnc3)CC2(O)C(F)(F)F)c1 (centres undefined)	-3.3	-3.0	1.4	4.9	2.0
O=C(Nc1ccc(Cl)c(Cl)c1)OCCNC(=O)c1cccc(Cl)c1	40.0*	28.2	-0.2	66.5	0.1
CCC(=O)N1CC2(CC(c3cccc([N+](=O)[O-])c3)=NO2)C[C@H]1C(=O)NCC(N)=O (some centres undefined)	-4.7	-0.3	0.5	66.0*	-0.1
CC(C)C(NS(=O)(=O)c1cccc2nsnc12)C(=O)NC1CCCCC1C (centres undefined)	-11.7	-7.4	.	45.7*	.
COc1ccc(C(=O)NCCS(=O)(=O)NCc2ccc(F)cc2)cc1	-22.3	-9.2	.	5.0	.
Cc1ccc(S(=O)(=O)N2[C@@H](c3cccc(Cl)c3)C(C(=O)O)=CC[C@H]2c2ccc(Cl)cc2)cc1	-0.6	30.5	.	73.9*	.
COc1ccc(Br)cc1CNC(=O)C1CCCN(S(=O)(=O)N2CC(C)CC(C)C2)C1 (centres undefined)	-12.4	-25.4	.	6.4	.
CCCN1C(=O)c2ccc(C(=O)NC3=NCCS3)cc2C1=O	-12.3	-42.9	1.1	44.7*	1.4
O=C(NNC(=O)c1ccc([N+](=O)[O-])cc1)c1ccncc1	10.6	8.7	0.6	70.3*	-1.6
O=C(COC(=O)c1cc(S(=O)(=O)Nc2ccccc2Cl)ccc1O)Nc1ccc(F)c(F)c1F	-5.9	15.8	.	34.5*	.
Cc1ccc(C(=O)Nn2cnc3ccccc3c2=O)cc1C	-11.0	-28.1	.	-2.3	.
CCOC(=O)C1CCCN(C(=O)CCc2nnc(-c3ccc(C(C)=O)s3)o2)C1 (centres undefined)	-10.8	-13.9	.	42.2*	.
O=C1NC2(CCCCC2)C(=O)N1CC(=O)N(Cc1ccccc1)c1ccccc1	-20.0	-26.4	.	19.9	.
Cc1cc(OCc2cc(C(=O)N(C)CCc3cnn(C)c3)no2)cc(C)c1Cl	-1.5	-9.9	.	34.8	.
COc1ccc(CCNC(=O)c2ccc(Cl)c(S(=O)(=O)N3CCCCCC3)c2)cc1	26.8*	46.3*	.	15.3	.
Clc1ccc(OCCN2CCN(c3ncnc4sccc34)CC2)cc1	11.2	5.3	6.0	48.6*	9.1
SMILES	CHO parental Ca	OX1R antag-1	TRPML3 agonist	OX1R antag-2	zfTRPN1 agonist
CCCSc1nnc(NC(=O)Nc2ccc(C)cc2)s1	-18.4	-26.0	0.9	13.2	0.9
CN(/N=C\c1ccc(O)c(O)c1)c1nc(-c2ccccc2)cc(-c2ccccc2)n1	28.5*	-4.0	0.1	11.1	0.4
CCOC(=O)COc1ccc(S(=O)(=O)NC2CC2)cc1	-7.3	0.2	.	4.8	.
O=C(Nc1ccc(NC(=O)c2cccc([N+](=O)[O-])c2)cc1)c1cccc([N+](=O)[O-])c1	-8.4	-29.5	.	0.2	.
CCOCCCNC(=O)C1CCC(CNS(=O)(=O)c2cccc3nsnc23)CC1 (centres undefined)	-7.2	-11.7	0.9	52.9*	-0.2
CC(C)(O[C@@H]1O[C@H](CO)[C@@H](O)[C@H](O)[C@H]1O)[C@@H]1CC=C(C(=O)O)CC1	3.7	12.3	.	2.1	.
CC1CC(=O)N(CC(=O)Nc2ccc(F)cc2)c2ccccc2S1(=O)=O (centres undefined)	-14.4	-16.9	.	5.0	.
COc1cc(CCC(=O)OCc2nnc(-c3ccccc3)o2)cc(OC)c1OC	-25.7	-19.9	1.2	13.2	1.5
Cc1cc(N2C(=O)c3ccc(C(=O)Nc4ccccc4O)cc3C2=O)no1	3.3	-9.8	.	7.3	.
Cc1ccnc(NS(=O)(=O)c2cccc3nsnc23)c1	-8.5	3.9	0.5	127.0*	0.5
C=CCn1c(SC(C)C(=O)NC2CC2)nnc1-c1ccoc1C (centres undefined)	-17.5	-5.2	.	2.0	.
CCn1cc(C(=O)N2CCN(c3ccccn3)CC2)c(=O)c2cc(S(=O)(=O)N(C)C3CCCCC3)ccc21	-34.6	-35.6	1.0	9.0	1.3
CS(=O)(=O)Nc1ccccc1C(=O)OCC(=O)N1CCC(c2ccccc2)=N1	-3.8	7.8	.	62.8*	.
CCOc1ccc([C@@H]2CC=C(C(=O)O)[C@H](c3ccc(F)cc3)N2S(=O)(=O)c2ccc(C)cc2)cc1	-9.4	1.6	.	21.8	.
CCOC(=O)[C@H]1[C@H]2COc3ccc(C)cc3[C@@H]2N2C(=O)c3cc(C)ccc3NC(=O)[C@@]12C	-16.9	-9.9	.	6.2	.
CCC(NC(=O)C(C)NC)C(=O)N1CCCC1C(=O)NC1CCCc2ccccc21 (centres undefined)	-10.6	-10.3	.	-0.1	.
CC1(C)CC(N=C2C([N+](=O)[O-])=CC=C3C2=NC2(CCCCC2)N3O)CC(C)(C)N1	7.8	-2.0	0.7	74.2*	0.0
O=C(CSc1nc2ccccc2[nH]1)N/N=C/c1ccco1	-2.4	-16.9	.	8.8	.
CC(C)C(NC(=O)c1ccc(C(C)(C)C)cc1)C(=O)NCc1ccccn1 (centres undefined)	-30.1	-17.2	.	5.8	.
Cc1occc1-c1nnc(SCC(=O)Nc2ccccc2-c2ccccc2)n1C	-7.8	-20.0	-0.5	38.4	-0.2
O=C(CCS(=O)(=O)c1ccccc1)Nc1cccc(-c2nc3ccccc3s2)c1	-4.8	6.4	0.4	55.0*	4.5
Cn1c(N=Nc2ccccc2)nc2ccccc21	-18.5	-25.6	-1.4	63.6*	-2.5
C=CC(COCc1ccccc1)N(Cc1ccc(OC)cc1)S(=O)(=O)c1ccccc1Br (centres undefined)	18.4	1.6	.	38.8	.
Nc1ccc(O)c(C(=O)O)c1	-9.5	-9.1	.	30.4	.
CCCCCCCn1c(=O)c(C(=O)OC)c(N)c2ccccc21	58.4*	41.3*	2.9	60.2	6.5
N=C1C(c2ccccc2)=C(O)CN1CCO	3.0	-5.8	1.1	7.2	0.6
